# Compound activity from PubChem BioAssay.
# LMPTP block = LMPTP (human) inhibition. P24666. recombinant LMPTP-A, OMFP fluorogenic substrate, fluorescence intensity. inhibition, % at 20 µM. 360,000 tested, 0.22% active. AID 651560;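 active = compounds that cut the enzyme signal by at least half of the control window in the single-dose screen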
#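 Assay system: LMPTP-A phosphatase enzyme | Input: 0.625 nM enzyme | Also added: Fluorogenic phosphatase substrate OMFP at 400 µM final | Compound dosing: One test concentration per compound, 20 µM, with 3% DMSO overall | Schedule: 50 min enzyme reaction at room temperature, protected from light | Signal: Fluorescence intensity | Benchmarks: no-enzyme and uninhibited controls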
# SUMO1 PPI mod = SUMO1-SIM interaction modulation; P63165; SUMO1 binding to a labelled peptide, TR-FRET, 1 h; inhibition, % at 20 µM; 360,000 tested, 0.33% active; AID 602429; in the data active = inhibition above about 37%
# DNMT1 inh = inhibitors of human DNMT1; DNMT1 molecular beacon, Hinp1I cleavage, fluorescence; P26358; AID 588458; inhibition (reported as % activation of signal), % at 10 µM; 360,000 tested, 0.83% active; in the data active = inhibition above about 50%
# Target sequence (P26358 504-1616 limits assumed): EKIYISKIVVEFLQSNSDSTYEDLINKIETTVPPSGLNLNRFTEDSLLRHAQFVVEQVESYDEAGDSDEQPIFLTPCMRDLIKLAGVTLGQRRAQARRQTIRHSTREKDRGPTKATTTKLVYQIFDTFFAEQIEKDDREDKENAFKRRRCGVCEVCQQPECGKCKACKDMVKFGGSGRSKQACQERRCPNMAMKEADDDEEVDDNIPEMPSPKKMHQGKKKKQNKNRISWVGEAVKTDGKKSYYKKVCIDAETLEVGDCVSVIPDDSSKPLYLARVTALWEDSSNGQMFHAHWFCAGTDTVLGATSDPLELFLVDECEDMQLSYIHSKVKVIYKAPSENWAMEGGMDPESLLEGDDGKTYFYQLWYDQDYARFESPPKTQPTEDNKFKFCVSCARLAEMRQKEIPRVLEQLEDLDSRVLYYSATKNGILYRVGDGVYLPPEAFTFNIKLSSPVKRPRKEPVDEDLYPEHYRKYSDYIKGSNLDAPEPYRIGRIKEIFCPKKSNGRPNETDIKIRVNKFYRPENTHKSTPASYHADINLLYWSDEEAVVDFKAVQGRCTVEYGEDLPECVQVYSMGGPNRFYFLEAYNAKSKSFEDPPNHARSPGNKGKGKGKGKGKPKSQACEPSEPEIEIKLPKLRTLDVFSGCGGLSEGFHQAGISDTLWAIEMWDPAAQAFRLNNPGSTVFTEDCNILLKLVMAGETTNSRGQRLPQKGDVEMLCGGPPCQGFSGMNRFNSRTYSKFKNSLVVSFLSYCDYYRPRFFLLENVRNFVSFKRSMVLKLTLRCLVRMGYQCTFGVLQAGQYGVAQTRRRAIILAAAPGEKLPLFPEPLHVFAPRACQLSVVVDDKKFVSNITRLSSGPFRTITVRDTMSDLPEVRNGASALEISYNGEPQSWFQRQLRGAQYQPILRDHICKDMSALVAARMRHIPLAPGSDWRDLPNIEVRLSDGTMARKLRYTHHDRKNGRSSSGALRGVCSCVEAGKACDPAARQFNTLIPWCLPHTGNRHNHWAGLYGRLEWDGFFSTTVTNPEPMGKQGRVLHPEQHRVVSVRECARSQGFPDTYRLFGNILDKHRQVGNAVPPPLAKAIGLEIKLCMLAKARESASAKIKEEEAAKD
# STEP inh = inhibitors of human striatal-enriched phosphatase STEP. recombinant STEP, OMFP fluorogenic substrate, fluorescence. inhibition, % at 20 µM. AID 588621. 360,000 tested, 0.25% active. P54829;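 active = inhibition at 20 µM, scaled per plate between control wells, above about 37%, limit read from the data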
#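 Measure: Control-normalized % inhibition with plate pattern correction | Test system: STEP phosphatase, cell-free reaction | Medium: pH 6.0 Bis-Tris with DTT and Tween 20 | Technique: Fluorescence, 480/540 nm | Times: Reaction 20 min, ambient temperature | Doses: Single compound dose of 20 µM, 1% DMSO final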
# Scp-1 inhibitor = blocks human Scp-1 phosphatase activity; Q9GZU7; Recombinant Scp1, phosphopeptide, malachite green phosphate absorbance; inhibition, % at 20 µM; 340,000 tested, 0.88% active; AID 493091;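 active = inhibition above about 50% at 20 µM, limit read from the data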
#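 Test system: SCP-1 phosphatase catalytic domain, residues 76-261; measured by: colorimetric phosphate reagent with accelerator and stabiliser, absorbance at 630 nm; timing: enzyme reaction 45 min at room temperature, colour 5 min, stabilisation 30 min; also added: Phosphorylated 17-residue peptide substrate; compound dosing: one concentration, 20 µM, with 1.0% DMSO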
# Scp-1 conf = Scp-1 (human) inhibition, single-dose confirmed | shares compounds with Scp-1 inhibitor | recombinant SCP-1 catalytic domain, phosphate release, malachite green absorbance | inhibition, % at 20 µM | 2,500 tested, 61% active
# MG interference = counter-screen for Scp-1 inhibitors: colorimetric interference; Colorimetric interference counterscreen, malachite green absorbance 630 nm; 2,500 tested, under 10 active; shares compounds with Scp-1 inhibitor; apparent inhibition (interference), % at 20 µM;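 note: compounds added after enzyme reaction finished so only phosphate colour detection is probed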
# Scp1 DSF = binds human Scp-1, shifting its melting temperature; 1,500 tested, 25% active; thermal shift relative to vanadate control, % at 40 µM; AID 540329; shares compounds with Scp-1 inhibitor; Recombinant SCP1, Sypro Orange thermal shift Tm;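 active = substances whose mean melting-temperature shift, as a percentage of the reference inhibitor's shift, reaches about 5.3%, limit read from the data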
# Hits are given with their value; . = inactive; / = no result shown. Sampled rows, rich in hits. Any-hit rate of the full collection: about 1.8%.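 Rule for the calls, unless noted: active = inhibition of at least 30% at 20 µM; inactive = the rest.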
SMILES,LMPTP block,SUMO1 PPI mod,DNMT1 inh,STEP inh,Scp-1 inhibitor,Scp-1 conf,MG interference,others
C[n+]1cn(/N=C/c2ccccc2)c2ccccc21,.,.,.,.,113,.,.,
O=C1C(=O)N(c2ccccn2)C(c2cccc([N+](=O)[O-])c2)/C1=C(/O)c1ccc(Br)cc1 (configuration not stated),.,.,.,.,.,/,/,
Cc1ccc(CN2CC(C(=O)Nc3ncc(C)s3)CC2=O)cc1 (configuration not stated),.,.,.,.,51,.,.,
Cc1cccn2c(=O)c3cc(C#N)c(=NC(=O)c4ccccc4)n(Cc4ccco4)c3nc12,.,.,.,.,87,.,.,
Cc1cc(C)cc(OCCNC(=O)C2CCN(S(=O)(=O)c3ccccc3)CC2)c1,.,.,.,.,.,/,/,
Nc1cc2c(cc1[N+](=O)[O-])OCO2,.,.,.,.,58,58,.,Scp1 DSF=.
CCCCNC(=O)C(=O)NCC1CCCN1S(=O)(=O)c1cccs1 (configuration not stated),.,.,.,.,.,/,/,
CCN(CC)c1cnn(C/C(=N\OC)c2ccc(Cl)cc2)c(=O)c1Br,.,.,.,.,.,/,/,
Cc1ccc(C)c(NC(=O)CSc2sc3c(O)cc(=O)[nH]c3c2C#N)c1,.,.,.,.,60,67,.,Scp1 DSF=11
CCOc1ccccc1C(=O)NCc1ccc2c(c1)OCO2,.,.,.,.,.,/,/,
C[C@H](CO)N1C[C@H](C)[C@@H](CN(C)S(=O)(=O)c2ccccc2)Oc2ccc(NC(=O)Nc3ccccc3)cc2C1=O,.,.,.,.,59,.,.,
N#C/C(=C\c1ccc(OCc2ccc(C(=O)O)cc2)cc1)C(=O)NCc1ccccc1,.,.,.,.,91,81,.,Scp1 DSF=.
Cc1cccc(OCC(=O)NCC(=O)N=Nc2c(O)[nH]c3ccc([N+](=O)[O-])cc23)c1,.,.,.,.,59,.,.,
CCOc1ccc(/C=C2/SC(=S)N(CCC(=O)Nc3ccc(C(=O)O)cc3)C2=O)cc1,64,61,.,47,56,78,.,Scp1 DSF=.
CCOc1cc(/C=C2\C(=N)N3N=C(S(=O)(=O)CC)SC3=NC2=O)ccc1OC(=O)c1ccco1,.,.,.,.,.,/,/,
O=C(NNC(=O)c1ccc(-c2ccccc2)cc1)c1ccccc1,.,.,.,.,74,54,.,Scp1 DSF=5.7
Nc1cccc(/C=C/c2ccncc2)c1,.,.,.,.,.,/,/,
CCOc1ccc(S(=O)(=O)N=C(c2ccccc2)N2CCOCC2)cc1,.,.,.,.,.,/,/,
Cc1ccc2nc(Cl)c(C3CC(c4cccs4)=NN3C(=O)CCCC(=O)O)cc2c1 (configuration not stated),.,.,.,.,96.1,85.0,.,Scp1 DSF=.
COCOc1ccc(-c2ncc(OC)nc2NC(=O)c2ccsc2)cc1,.,.,.,.,/,/,/,
COC(=O)c1c(NC(=O)COC(=O)[C@@H](NS(=O)(=O)c2cccc(Cl)c2)C(C)C)sc2c1CCC2,.,.,.,.,.,/,/,
O=C(Cc1ccc(S(=O)(=O)N2CCOCC2)s1)NC1CCCCC1,.,.,.,.,61.1,70.4,.,Scp1 DSF=7.9
COc1cccc(C(=O)NC(=S)Nc2nnn(C)n2)c1,.,.,.,.,.,/,/,
CCCOc1cc(N(CC)CC)ccc1/C=C(/C#N)c1nc2ccc(C)cc2[nH]1,.,.,.,.,.,/,/,
O=C(N[C@@H]1CCC(=O)N(CC[C@H](Oc2ccccc2)c2ccccc2)CC1)OCc1ccccc1,.,.,.,.,.,/,/,
